The values below come from ChEMBL document CHEMBL4732114, “Design and structural optimization of novel 2H-benzo[h]chromene derivatives that target AcrB and reverse bacterial multidrug resistance” (Eur J Med Chem, 2021).

In brackets after ≈: the same amount, converted by molar mass.

The target in data set [1] is T1, Multidrug efflux pump subunit AcrB (Escherichia coli (strain K12)) (UniProt P31224).
T1 sequence (whole entry): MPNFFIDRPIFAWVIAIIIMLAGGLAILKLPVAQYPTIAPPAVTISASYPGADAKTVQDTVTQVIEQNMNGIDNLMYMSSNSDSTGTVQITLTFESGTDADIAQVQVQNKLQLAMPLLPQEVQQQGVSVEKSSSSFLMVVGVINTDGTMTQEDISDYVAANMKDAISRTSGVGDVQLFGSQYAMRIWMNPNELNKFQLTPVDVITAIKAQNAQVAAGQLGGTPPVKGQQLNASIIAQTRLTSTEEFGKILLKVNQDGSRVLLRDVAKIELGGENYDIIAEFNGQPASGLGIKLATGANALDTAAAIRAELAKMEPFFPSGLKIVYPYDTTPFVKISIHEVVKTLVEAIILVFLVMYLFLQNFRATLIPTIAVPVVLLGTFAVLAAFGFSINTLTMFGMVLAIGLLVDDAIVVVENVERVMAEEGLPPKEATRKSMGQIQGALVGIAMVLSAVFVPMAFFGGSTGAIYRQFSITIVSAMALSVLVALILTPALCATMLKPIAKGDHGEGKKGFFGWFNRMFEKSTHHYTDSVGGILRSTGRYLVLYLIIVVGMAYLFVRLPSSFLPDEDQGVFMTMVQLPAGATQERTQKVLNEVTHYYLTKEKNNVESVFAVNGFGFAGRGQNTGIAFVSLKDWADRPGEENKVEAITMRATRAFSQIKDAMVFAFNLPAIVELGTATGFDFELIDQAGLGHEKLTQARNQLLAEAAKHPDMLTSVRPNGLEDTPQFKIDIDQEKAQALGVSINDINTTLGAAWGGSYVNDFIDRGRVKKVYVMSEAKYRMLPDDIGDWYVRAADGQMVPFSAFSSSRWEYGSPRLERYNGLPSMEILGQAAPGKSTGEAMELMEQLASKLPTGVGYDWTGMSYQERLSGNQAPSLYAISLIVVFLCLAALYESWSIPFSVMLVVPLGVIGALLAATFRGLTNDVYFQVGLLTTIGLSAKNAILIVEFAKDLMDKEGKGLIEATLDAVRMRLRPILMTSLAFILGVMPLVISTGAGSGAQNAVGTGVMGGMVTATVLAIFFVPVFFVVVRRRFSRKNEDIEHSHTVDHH
The data set can be described thus: Inhibition of AcrB in multidrug-resistant Escherichia coli BW25113 assessed as potentiation of erythromycin-induced antibacterial activity by measuring erythromycin MIC at 64 ug/ml by checkerboard titration method (reference value: 64 ug/ml). The conditions noted are these: dose 64.0 µg/ml.

In data set [2] the target is T1, Multidrug efflux pump subunit AcrB (Escherichia coli (strain K12)). The data set can be described thus: Inhibition of AcrB in multidrug-resistant Escherichia coli BW25113 assessed as potentiation of tetraphenylphosphonium-induced antibacterial activity by measuring tetraphenylphosphonium MIC at 32 ug/ml by checkerboard titration method (reference value: 1024 ug/ml). The conditions noted are these: dose 32.0 µg/ml.

Data set [3] can be described thus: Toxicity in multidrug-resistant Escherichia coli BW25113 assessed as growth inhibition by two-fold broth dilution method.
In data set [4] the target is T1, Multidrug efflux pump subunit AcrB (Escherichia coli (strain K12)). The data set can be described thus: Inhibition of AcrB in multidrug-resistant Escherichia coli BW25113 assessed as potentiation of levofloxacin-induced antibacterial activity by measuring levofloxacin MIC at 64 ug/ml by checkerboard titration method (reference value: 0.06 ug/ml). Conditions: dose 64.0 µg/ml; call rule not given here.

The nature of data set [5]: Toxicity in multidrug-resistant Escherichia coli BW25113 harboring AcrB deletion mutant assessed as growth inhibition by two-fold broth dilution method.
The target of data set [6] is T1, Multidrug efflux pump subunit AcrB (Escherichia coli (strain K12)). The conditions noted are these: Escherichia coli BW25113; dose 16.0 µg/ml.
The target is the same in data set [7]. Kind of data set: Inhibition of AcrB in multidrug-resistant Escherichia coli BW25113 assessed as potentiation of chloramphenicol-induced antibacterial activity by measuring chloramphenicol MIC at 64 ug/ml by checkerboard titration method (reference value: 8 ug/ml). Conditions: dose 64.0 µg/ml.
Data set [8] deals with Cell membrane. The data set can be described thus: Induction of inner membrane permeabilization in wild type Escherichia coli BW25113 assessed as perturbation of proton motive force at 32 ug/ml measured after 10 mins in presence of CCCP and glucose by Di0C2(3) probe based fluorescence assay. The conditions noted are these: escherichia coli bw25113, 10 min, dose 32 µg/ml. Summed up:
(§1)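 Cell suspensions were left untreated or exposed to 8-128 µg/mL compound for 10 min. DiOC₂(3) was then added and fluorescence followed to a plateau. Cells were re-energized with 0.5% glucose, and the rise in fluorescence was read as membrane-potential build-up. CCCP was added last to dissipate the potential.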

Data set [9] deals with T1, Multidrug efflux pump subunit AcrB (Escherichia coli (strain K12)). Kind of data set: Inhibition of AcrB in multidrug-resistant Escherichia coli BW25113 assessed as potentiation of levofloxacin-induced antibacterial activity by measuring levofloxacin MIC at 128 ug/ml by checkerboard titration method (reference value: 0.06 ug/ml). Conditions: dose 128.0 µg/ml.
Data set [10] deals with Cell membrane. The data set can be described thus: Induction of inner membrane permeabilization in wild type Escherichia coli BW25113 assessed as perturbation of proton motive force at 128 ug/ml measured after 10 mins in presence of CCCP and glucose by Di0C2(3) probe based fluorescence assay. Conditions: escherichia coli bw25113, 10 min, dose 128 µg/ml. A digest of the protocol: as §1

Data set [11] has as its target T1, Multidrug efflux pump subunit AcrB (Escherichia coli (strain K12)). Kind of data set: Inhibition of AcrB in multidrug-resistant Escherichia coli BW25113 assessed as potentiation of erythromycin-induced antibacterial activity by measuring erythromycin MIC at 128 ug/ml by checkerboard titration method (reference value: 64 ug/ml). The conditions noted are these: dose 128.0 µg/ml.

For data set [12] the target is unchanged. Kind of data set: Inhibition of AcrB in multidrug-resistant Escherichia coli BW25113 assessed as potentiation of levofloxacin-induced antibacterial activity by measuring levofloxacin MIC at 32 ug/ml by checkerboard titration method (reference value: 0.06 ug/ml). The conditions noted are these: dose 32.0 µg/ml.
Data set [13] shares this target. Kind of data set: Inhibition of AcrB in multidrug-resistant Escherichia coli BW25113 assessed as potentiation of erythromycin-induced antibacterial activity by measuring erythromycin MIC at 32 ug/ml by checkerboard titration method (reference value: 64 ug/ml). The conditions noted are these: dose 32.0 µg/ml.
The target is the same in data set [14]. The data set can be described thus: Inhibition of AcrB in multidrug-resistant Escherichia coli BW25113 assessed as potentiation of levofloxacin-induced antibacterial activity by measuring levofloxacin MIC at 8 ug/ml by checkerboard titration method (reference value: 0.06 ug/ml). The conditions noted are these: dose 8.0 µg/ml.
Data set [15] shares this target. Conditions: Escherichia coli BW25113; dose 64.0 µg/ml.
In data set [16] the test system is Cell membrane. Kind of data set: Induction of inner membrane permeabilization in wild type Escherichia coli BW25113 assessed as perturbation of proton motive force at 8 ug/ml measured after 10 mins in presence of CCCP and glucose by Di0C2(3) probe based fluorescence assay. The conditions noted are these: escherichia coli bw25113, 10 min, dose 8 µg/ml. Summed up:
as §1

Consider `Cc1ccc(COc2cccc3c4c(c(-c5nnco5)cc23)CCC(C)(C)O4)cc1`, for which the MIC in data set [1] was 16 µg/mL; in data set [2], 512 µg/mL; in [3], greater than 512 µg/mL; in data set [4], 0.03 µg/mL; in data set [5], greater than 128 µg/mL; in [6], 16 µg/mL (≈ 40 µM). Also, the MIC in data set [7] came to 8 µg/mL; in [9], 0.01 µg/mL; in [11], 8 µg/mL; in data set [12], 0.03 µg/mL; in data set [13] it was 32 µg/mL; in data set [14], 0.03 µg/mL. Further, the MIC in data set [15] came out at 16 µg/mL (≈ 40 µM). Moreover, the Activity result in [8] and in data set [10] was “Not Active” in each case.
With `COc1cccc(COc2cccc3c4c(c(C(=O)O)cc23)CCC(C)(C)O4)c1`, the MIC in [1] is 32 µg/mL; in data set [2], 1020 µg/mL; in data set [3], greater than 512 µg/mL; in data set [4], 0.06 µg/mL; in data set [5] it was greater than 128 µg/mL; in data set [6] it was 16 µg/mL (≈ 40.8 µM). Moreover, the MIC is 4 µg/mL in [7]; 0.06 µg/mL in data set [9]; 16 µg/mL in [11]; 0.06 µg/mL in data set [12]; 32 µg/mL in data set [13]; 0.06 µg/mL in data set [14]. Moreover, the MIC in [15] came out at 16 µg/mL (≈ 40.8 µM). Besides, the Activity result in [8] and in data set [10] was “Not Active” throughout.
In the case of `COc1cccc(COc2cccc3c4c(c(C(=O)N5CCOCC5)cc23)CCC(C)(C)O4)c1`, the MIC in [1] is 32 µg/mL; in data set [2], 512 µg/mL; in data set [3], greater than 512 µg/mL; in data set [4], 0.06 µg/mL; in [5] it was greater than 128 µg/mL; in [6], 16 µg/mL (≈ 34.7 µM). The MIC in data set [7] is 4 µg/mL; in [9], 0.06 µg/mL; in [11] it was 16 µg/mL; in data set [12], 0.06 µg/mL; in data set [13], 32 µg/mL; in data set [14], 0.06 µg/mL. For the same compound, the MIC in data set [15] is 16 µg/mL (≈ 34.7 µM). Further, the Activity entry in data set [8] is reported as “Not Active”.
Regarding `CC1CN(C(=O)c2cc3c(OCc4c(Cl)cccc4Cl)cccc3c3c2CCC(C)(C)O3)CC(C)O1` (centres undefined), the MIC in data set [1] is 64 µg/mL; in data set [2], 1020 µg/mL; in [4] it was 0.03 µg/mL; in [6] it was 16 µg/mL (≈ 30.3 µM); in data set [7], 8 µg/mL; in data set [9], 0.03 µg/mL. Further, the MIC is 64 µg/mL in data set [11]; 0.03 µg/mL in data set [12]; 64 µg/mL in data set [13]; 0.03 µg/mL in data set [14]; 16 µg/mL (≈ 30.3 µM) in [15]. For the same compound, the Activity result in data set [16] is on record as “Not Active”.
Take `CC1(C)CCc2c(-c3nnco3)cc3c(OCc4ccccc4)cccc3c2O1`: the MIC in data set [1] was 32 µg/mL; in [2], 512 µg/mL; in data set [3], greater than 512 µg/mL; in [4], 0.06 µg/mL; in [5], greater than 128 µg/mL; in data set [6] it was 16 µg/mL (≈ 41.4 µM). Also, the MIC in data set [7] is 4 µg/mL; in data set [9], 0.06 µg/mL; in data set [11], 16 µg/mL; in [12], 0.06 µg/mL; in data set [13], 32 µg/mL; in [14], 0.06 µg/mL. Further, the MIC in data set [15] stood at 16 µg/mL (≈ 41.4 µM). The Activity result in data set [8] is on record as “Not Active”.
For `CC1(C)CC(=O)c2ccc(OCCNC3CCCC3)cc2O1`, the MIC in data set [1] is 64 µg/mL; in data set [2], 512 µg/mL; in [3] it was greater than 512 µg/mL; in data set [4], 0.03 µg/mL; in data set [5], greater than 128 µg/mL; in data set [6] it was 16 µg/mL (≈ 52.7 µM). In addition, the MIC came out at 8 µg/mL in data set [7]; 0.03 µg/mL in [9]; 64 µg/mL in data set [11]; 0.03 µg/mL in data set [12]; 64 µg/mL in data set [13]; 0.06 µg/mL in [14]. Also, the MIC in [15] came out at 16 µg/mL (≈ 52.7 µM). For the same compound, the Activity result in [8] was “Not Active”.
